Values after ≈ are worked out from the molar mass of the structure shown. One block for each compound: values may come before it.
Experiments:
[1] = target: T1, Mitogen-activated protein kinase kinase kinase 8 (Homo sapiens, UniProt P41279); assay: Inhibition of human COT (66 to 395 residues) expressed in Sf21 cells using 5-Fluo-Ahx-AGAGSGQLIDSNleANSFVGTR-NH2 as substrate after 60 mins by caliper microfluidic mobility shift assay
[2] = Equilibrium solubility of the compound at pH 6.8 after 16 hrs by mass spectrometric analysis; type: physicochemical; conditions: buffer
[3] = Equilibrium solubility of the compound at pH 4 after 16 hrs by mass spectrometric analysis; type: physicochemical; conditions: buffer
[4] = target: T1, Mitogen-activated protein kinase kinase kinase 8; assay: Inhibition of COT in LPS-stimulated human PBMC assessed as reduction in ERK1/2 phosphorylation incubated for 60 mins followed by LPS stimulation for 12 mins by flow cytometric analysis
How it was run: (§1)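 Primary human PBMCs were stimulated with LPS. Read-outs were pERK, TNFα release, or p65 phosphorylation, each reported as IC50.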

[5] = target: T1, Mitogen-activated protein kinase kinase kinase 8; assay: Inhibition of COT in LPS-stimulated human PBMC assessed as reduction in TNFalpha release incubated for 1 hr followed by stimulation with LPS for 4 hrs by HTRF assay; how it was run: as §1
[6] = Octanol-water partition coefficient, log P of the compound by shake-flask method; type: physicochemical
[7] = target: T1, Mitogen-activated protein kinase kinase kinase 8; assay: Inhibition of COT in LPS-stimulated human whole blood assessed as reduction in TNFalpha release incubated for 30 mins followed by stimulation with LPS for 3 hrs by HTRF assay; type: tissue-based
How it was run: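 Human whole blood was stimulated with LPS, and TNFα release was measured as IC50.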

[8] = Protein binding in human plasma at 5 uM after 4 hrs by rapid equilibrium dialysis method; type: ADME, cell-free; conditions: read-out: PPB (converted)
[9] = Drug level in bile-duct cannulated Sprague-Dawley rat blood treated with N-(1-morpholinopropan-2-yl)-6-(8-(pyridin-4-yl)-1H-imidazo[4,5-c][1,7]naphthyridin-1-yl)benzo[d]thiazol-2-amine at 3 mg/kg, iv measured 1 to 4 hrs post dose; type: ADME, organism-based; conditions: in vivo
[10] = Drug level in bile-duct cannulated Sprague-Dawley rat bile treated with N-(1-morpholinopropan-2-yl)-6-(8-(pyridin-4-yl)-1H-imidazo[4,5-c][1,7]naphthyridin-1-yl)benzo[d]thiazol-2-amine at 3 mg/kg, iv measured over 8 hrs post dose; type: ADME, organism-based; conditions: in vivo
[11] = Drug level in bile-duct cannulated Sprague-Dawley rat urine treated with N-(1-morpholinopropan-2-yl)-6-(8-(pyridin-4-yl)-1H-imidazo[4,5-c][1,7]naphthyridin-1-yl)benzo[d]thiazol-2-amine at 3 mg/kg, iv measured over 8 hrs post dose; type: ADME, organism-based; conditions: in vivo
[12] = Drug level in bile-duct cannulated Sprague-Dawley rat feces treated with N-(1-morpholinopropan-2-yl)-6-(8-(pyridin-4-yl)-1H-imidazo[4,5-c][1,7]naphthyridin-1-yl)benzo[d]thiazol-2-amine at 3 mg/kg, iv measured over 8 hrs post dose; type: ADME, organism-based; conditions: in vivo
[13] = Drug level in bile-duct cannulated Sprague-Dawley rat liver treated with N-(1-morpholinopropan-2-yl)-6-(8-(thiophen-2-yl)-1H-imidazo[4,5-c][1,7]naphthyridin-1-yl)benzo[d]thiazol-2-amine at 3 mg/kg, iv measured 8 hrs post dose; type: ADME, organism-based; conditions: in vivo
[14] = Drug level in bile-duct cannulated Sprague-Dawley rat kidney treated with N-(1-morpholinopropan-2-yl)-6-(8-(thiophen-2-yl)-1H-imidazo[4,5-c][1,7]naphthyridin-1-yl)benzo[d]thiazol-2-amine at 3 mg/kg, iv measured 8 hrs post dose; type: ADME, organism-based; conditions: in vivo
[15] = Drug level in bile-duct cannulated Sprague-Dawley rat bile treated with N-(1-morpholinopropan-2-yl)-6-(8-(thiophen-2-yl)-1H-imidazo[4,5-c][1,7]naphthyridin-1-yl)benzo[d]thiazol-2-amine at 3 mg/kg, iv measured 8 hrs post dose; type: ADME, organism-based; conditions: in vivo
[16] = Drug level in bile-duct cannulated Sprague-Dawley rat urine treated with N-(1-morpholinopropan-2-yl)-6-(8-(thiophen-2-yl)-1H-imidazo[4,5-c][1,7]naphthyridin-1-yl)benzo[d]thiazol-2-amine at 3 mg/kg, iv measured 8 hrs post dose; type: ADME, organism-based; conditions: in vivo

T1 sequence (P41279 whole entry, the tested form may be a part): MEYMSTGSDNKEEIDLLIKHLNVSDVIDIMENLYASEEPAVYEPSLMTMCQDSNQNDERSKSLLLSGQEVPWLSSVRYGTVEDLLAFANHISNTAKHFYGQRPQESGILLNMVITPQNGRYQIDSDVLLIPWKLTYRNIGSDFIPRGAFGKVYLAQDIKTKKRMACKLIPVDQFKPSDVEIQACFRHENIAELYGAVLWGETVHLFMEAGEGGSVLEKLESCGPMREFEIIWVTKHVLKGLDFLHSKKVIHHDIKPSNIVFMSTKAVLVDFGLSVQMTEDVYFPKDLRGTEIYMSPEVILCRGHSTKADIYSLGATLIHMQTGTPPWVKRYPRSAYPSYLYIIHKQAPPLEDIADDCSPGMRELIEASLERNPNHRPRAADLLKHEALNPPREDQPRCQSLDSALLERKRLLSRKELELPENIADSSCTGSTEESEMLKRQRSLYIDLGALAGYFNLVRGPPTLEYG

Structure (SMILES): N#CCc1ccc(-n2cnc3cnc4ccc(-c5ccsc5)cc4c32)cc1
IC50 [1]: 2600 nM | logP [6]: 4.9

Structure (SMILES): CC(CN1CCOCC1)Nc1nc2ccc(-n3cnc4c(=O)[nH]c5cnc(-c6ccncc6)cc5c43)cc2s1 (stereo not given)
Drug metabolism [9]: Metabolite_Detected | Drug metabolism [10]: Metabolite_Detected | Drug metabolism [11]: Metabolite_Detected | Drug metabolism [12]: Metabolite_Detected

Structure (SMILES): C1=C(c2cc3c(cn2)ncc2ncn(-c4ccc5nc[nH]c5c4)c23)CCCC1
IC50 [1]: 1300 nM

Structure (SMILES): Cc1ccc(-c2cc3c(cn2)ncc2ncn(-c4ccc5nc[nH]c5c4)c23)cc1
IC50 [1]: 1300 nM

Structure (SMILES): CC(CN1CCOCC1)Nc1nc2ccc(-n3cnc4c(=O)[nH]c5cnc(-c6cccs6)cc5c43)cc2s1 (stereo not given)
Drug metabolism [13]: Metabolite_Detected | Drug metabolism [14]: Metabolite_Detected | Drug metabolism [15]: Metabolite_Detected | Drug metabolism [16]: Metabolite_Detected

Second part, the compound after the results:

IC50 [1]: 80 nM | solubility thermodynamic at 16 h [2]: < 4 µM | solubility thermodynamic at 16 h [3]: < 4 µM
Structure (SMILES): Cc1nc2ccc(-n3cnc4cnc5cnc(-c6ccccc6)cc5c43)cc2s1

IC50 [1]: 9 nM | IC50 [4]: 120 nM | IC50 [5]: 130 nM | logP [6]: 4.4 | IC50 [7]: 1010 nM | solubility thermodynamic at 16 h [2]: 9 µM (≈ 4.69 µg/mL) | solubility thermodynamic at 16 h [3]: > 1000 µM | fraction unbound at 4 h, 5 µM [8]: < 0.01
Structure (SMILES): CC(CN1CCOCC1)Nc1nc2ccc(-n3cnc4cnc5cnc(-c6ccccc6)cc5c43)cc2s1 (stereo not given)

IC50 [1]: 96 nM | solubility thermodynamic at 16 h [2]: < 4 µM | solubility thermodynamic at 16 h [3]: < 4 µM
Structure (SMILES): c1ccc(-c2cc3c(cn2)ncc2ncn(-c4ccc5ncccc5c4)c23)cc1

IC50 [1]: 50 nM | logP [6]: 3.9
Structure (SMILES): N#CCc1ccc(-n2cnc3cnc4cnc(-c5ccsc5)cc4c32)cc1

IC50 [1]: 38 nM | IC50 [4]: 620 nM | IC50 [5]: 1250 nM
Structure (SMILES): C[C@@H](CN1CCOCC1)Nc1ccc2cc(-n3cnc4cnc5cnc(-c6ccncc6)cc5c43)ccc2n1

IC50 [1]: 670 nM
Structure (SMILES): c1cncc(-c2cc3c(cn2)ncc2ncn(-c4ccc5nc[nH]c5c4)c23)c1

IC50 [1]: 90 nM
Structure (SMILES): c1ccc(-c2cc3c(cn2)ncc2ncn(-c4ccc5nc[nH]c5c4)c23)cc1

IC50 [1]: 800 nM | logP [6]: 5.4
Structure (SMILES): N#CCc1ccc(-n2cnc3cnc4cc(Cl)c(-c5ccsc5)cc4c32)cc1
